High-throughput results as filed in PubChem.
Sampled rows, rich in hits. Any-hit rate of the full collection: about 4%.
OX1R antag-1 – antagonists of human orexin 1 receptor (OX1R); 1.8% of 330,000 active; inhibition, % at 6.6 µM; OX1R-expressing cells, FRET antagonist read-out; Orexin/Hypocretin receptor type 1 (Homo sapiens), O43613; in the data active = inhibition mostly above about 38%, no sharp cut-off; inactive = mostly below about 40%;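 also: 0% = agonist challenge alone and 100% = reference antagonist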
Target sequence (O43613 whole entry, looked up): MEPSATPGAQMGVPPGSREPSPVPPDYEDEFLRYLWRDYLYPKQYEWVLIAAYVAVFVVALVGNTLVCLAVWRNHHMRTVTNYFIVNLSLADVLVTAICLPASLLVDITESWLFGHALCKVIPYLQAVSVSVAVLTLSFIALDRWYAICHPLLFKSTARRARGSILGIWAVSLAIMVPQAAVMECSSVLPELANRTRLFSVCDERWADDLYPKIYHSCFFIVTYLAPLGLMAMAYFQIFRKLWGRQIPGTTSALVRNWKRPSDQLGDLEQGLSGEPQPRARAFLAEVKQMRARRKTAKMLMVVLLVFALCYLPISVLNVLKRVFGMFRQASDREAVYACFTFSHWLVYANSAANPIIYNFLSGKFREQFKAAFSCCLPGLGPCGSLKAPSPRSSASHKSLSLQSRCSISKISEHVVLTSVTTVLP
TAAR1 ag – human TAAR1 agonists, primary screen, Fluo-8 calcium fluorescence, CHO RD-HGA16 cells; activation, % at 3 µM; 0.99% of 360,000 active; vehicle wells 0%, saturating PEA agonist 100%; AID 624467, 2012;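 active = activation above the mean activation of all test compounds in the run plus 3 SD, cut at about 38% in these data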
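Assay system: CHO-derived RD-HGA16 cells with stable Gα16 and human TAAR1; timing: 17-24 h seeding, 75 min 37 °C dye, 30 min RT; read-out: % activation from peak over basal fluorescence ratio, DMSO-to-PEA scaled; measured by: kinetic Fluo-8 calcium fluorescence; benchmarks: low control DMSO, high control PEA (EC100); doses: 3 µM single concentration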
CHO parental Ca – ATP-evoked calcium signal inhibitors, parental CHO, primary screen, counter-screen for OX1R antagonist project, cell-based, fluorescence, Fluo-8 calcium dye | inhibition, % at 5.6 µM | 0.63% of 330,000 active | AID 463079, 2010 | parental CHO-K1, ATP-induced calcium, Fluo-8 fluorescence;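 active = inhibition above that plate's mean sample inhibition plus 3 SD, cut at about 26% in these data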;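 also: 0% = ATP-challenged DMSO wells and 100% = DMSO wells without ATP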
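Assay system – parental CHO cells · Reagent – ATP stimulus · Detection – intracellular calcium via Fluo-8 no-wash fluorescent dye · Evaluation – percent inhibition of ATP-evoked calcium rise, normalized to controls · Controls – ATP wells versus no-ATP DMSO wells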
NTR1 agonist – agonists of human NTR1, primary screen, imaging, U2OS cells, beta-arrestin-GFP, high content | Neurotensin receptor type 1 (Homo sapiens), P30989 | AID 493036, 2011 | activation, % at 20 µM | NTR1-U2OS beta-arrestin-GFP spot imaging, agonist mode | 0.17% of 330,000 active;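 active = activation at or above 40% of the spot to cytoplasm intensity ratio, with at least 20 cells analyzed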;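 also: 0% = DMSO without peptide and 100% = 100 nM NTR1 peptide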
OX1R antag-2 – OX1R (HCRTR1) antagonists, primary screen, fluorescence, CHO/OX1R cells, Fluo-8 calcium, orexin A. inhibition, % at 5 µM. AID 434989, 2010. 0.43% of 330,000 active. Fluo-8 calcium fluorescence. Orexin/Hypocretin receptor type 1 (Homo sapiens), O43613;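 active = inhibition above its plate's threshold, mean inhibition of all tested compounds on the plate plus 3 SD, cut at about 37% in these data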;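 also: 0% = orexin A challenge wells and 100% = SB-334867-A antagonist wells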
TAAR1 antag – human TAAR1 antagonists, primary screen, Fluo-8 calcium fluorescence, CHO RD-HGA16 cells; Trace amine-associated receptor 1 (Homo sapiens), Q96RJ0; 1.5% of 360,000 active; AID 624466, 2012; antagonist; inhibition, % at 3 µM;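 active = inhibition above a per-plate cutoff, the mean inhibition of test compounds on that plate plus 3 SD, cut at about 49% in these data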;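 also: 0% = DMSO plus EC80 beta-PEA response and 100% = DMSO alone without agonist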
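Test system – hTAAR1-expressing CHO RD-HGA16 cells, Gα16-coupled · Reagent – β-PEA at EC80 concentration, post-compound challenge · Compound dosing – 3 µM, single point · Timing – 140 s kinetic read after compound, 140 s after agonist · Detection – Fluo-8 intracellular calcium dye fluorescence, real-time kinetic reads · Control set – DMSO and EC80 PEA controls · Repeats – n of 1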
Starred values were filed as active, the others as inactive; x = no result shown.

SMILES | OX1R antag-1 | TAAR1 ag | CHO parental Ca | NTR1 agonist | OX1R antag-2 | TAAR1 antag
O=C(CC1SC(=O)N(Cc2cccc3ccccc23)C1=O)Nc1nccs1 (stereo not drawn) | 62.0* | 4.4 | -26.6 | 2.2 | -11.8 | 16.3
Cc1ccc(C(C)C)c(OCCN)c1 | 0.4 | 37.9* | -6.1 | 0.1 | -0.7 | -1.9
CC1CN(Cc2cc(=O)oc3cc(O)ccc23)CC(C)O1 (stereo not drawn) | 4.2 | 2.3 | -3.5 | 0.7 | -6.8 | -13.4
CCCN(CC(=O)Nc1ccccc1OC)C(=O)Cc1ccc2c(c1)CCC2 | 48.4* | x | -28.0 | 2.2 | 0.0 | x
Cc1ccc2nc(/C(C#N)=C\c3ccc(N4CCOCC4)o3)[nH]c2c1 | 25.5 | 43.1* | -1.5 | -2.8 | -1.6 | 20.8
COc1ccc(-c2csc(Nc3ccc(S(=O)(=O)Nc4cc(C)on4)cc3)n2)cc1 | 40.4* | -2.2 | 4.8 | 0.4 | 10.2 | 17.6
CC1CN(C(=S)NC(=O)c2ccc([N+](=O)[O-])cc2)CC(C)O1 (stereo not drawn) | 119.5* | 0.8 | -5.7 | 0.5 | -10.9 | 10.2
Clc1ccc2[nH]c3c(N4CCC5(CC4)OCCO5)ncnc3c2c1 | 81.5* | x | 30.9 | 1.1 | 23.7 | x
COc1ccc(Cl)cc1NC(=S)NCCC(c1ccccc1)c1ccccc1 | 27.7 | 1.9 | -11.4 | 2.9 | -0.3 | 7.7
O=C(CN1C(=O)CNC1=O)Nc1ccc(Cl)cc1 | 9.1 | 1.4 | -6.0 | 1.0 | -8.0 | -11.1
CC1CCCC(NC(=O)COC(=O)c2ccccc2[N+](=O)[O-])C1C (stereo not drawn) | 8.3 | 0.7 | -15.0 | 2.9 | -19.6 | -12.6
C=CCn1c(SCc2ccccc2F)nc2cc(C(=O)O)ccc2c1=O | 13.7 | -3.0 | -12.5 | -0.6 | -13.6 | 10.7
O=C(c1ccco1)N1CCN(C/C=C/c2ccccc2)CC1 | 12.8 | 5.1 | -15.1 | 1.0 | -17.3 | -9.7
CC(C)[C@H](NC(=O)c1cccs1)C(=O)N1CCC[C@H]1C(=O)NCc1ccccc1 | x | 1.0 | x | x | x | -9.1
O=C1Nc2ccccc2S/C1=C/c1cccs1 | 61.1* | -1.7 | -7.5 | 8.8 | -5.1 | -17.4
C=CCC[C@@H](Cc1ccc(F)cc1)C(=O)OC[C@@H](NC(=O)[C@H](CC=C)CC(=O)N(CCO)Cc1ccccc1)c1ccccc1 | 34.2 | 4.2 | -1.7 | 5.6 | 48.7 | 60.8*
C[C@H](NC(=O)C1CCN(S(=O)(=O)c2ccccc2)CC1)C(=O)NCc1ccc(Cl)cc1Cl | 12.8 | 15.3 | -9.6 | 0.1 | -27.7 | 23.7
COc1cc(-c2nnc(COC(=O)CSc3cc(C)c4ccccc4n3)o2)cc(OC)c1OC | 70.2* | 1.9 | -17.8 | -0.2 | 9.5 | -4.7
Cc1cccc(C(=O)NC(NCc2ccco2)C(Cl)(Cl)Cl)c1 (stereo not drawn) | 29.3 | -3.8 | -16.8 | 2.1 | -14.4 | 8.7
COc1ccc(OC)c(-n2c(SCC(=O)N3CCc4ccccc43)nc3c(c2=O)SCC3)c1 | 39.0* | x | -12.2 | 6.0 | -17.9 | x
COc1ccc(C(=O)/C=C/C(=O)N(CC(=O)NC2CCCCC2)Cc2ccccc2)c(O)c1 | x | 40.9* | x | x | x | 66.0*
O=C(Nc1cccc(S(=O)(=O)NC2=NCCCCC2)c1)c1cc(-c2ccncc2)nc2ccccc12 | 12.6 | 11.2 | -10.9 | 0.2 | -30.8 | 48.0
Cc1noc(C)c1COC(=O)c1ccc(S(=O)(=O)N2CCCCC2)cc1 | 14.7 | 0.7 | -19.7 | -0.3 | -15.3 | 8.1
Cc1ccccc1-c1cc(C(=O)NCc2cccc(C(F)(F)F)c2)n(CC2CC(c3cccnc3)=NO2)n1 (stereo not drawn) | 6.8 | 12.7 | -15.5 | 5.5 | -7.0 | 54.5*
CN(C(=O)c1ccc(NC(=O)Cc2cccc(NC(=O)C3CCCN(C(=O)CCc4ccccc4)C3)c2)cc1)C1CC1 (stereo not drawn) | x | 0.4 | x | x | x | -9.2
CCOC(=O)C1CCCN(C2CC(=O)N(c3cccc(C(F)(F)F)c3)C2=O)C1 (stereo not drawn) | 9.3 | 43.1* | -6.3 | -0.2 | -14.6 | 43.9
COc1cc(CCC(=O)OCc2nnc(-c3ccccc3)o2)cc(OC)c1OC | 13.2 | 7.6 | -25.7 | 0.0 | -19.9 | -6.6
CC(=O)c1ccc(NC(=O)c2ccc(C)c(S(=O)(=O)N3CCOCC3)c2)cc1 | 25.3 | 11.1 | -16.5 | 1.7 | -25.4 | 33.5
